Bioassay records as filed in PubChem.
Lipid droplet = hepatic lipid droplet formation modulation | AML12 mouse hepatocytes, oleate lipid droplets, BODIPY imaging | inhibition, % at 6.5 µM | hit rate 0.4% among 240,000 | AID 1656;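 active means lipid droplet intensity inhibited by at least 50%, with more than 500 cells counted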
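Material: mouse AML12 hepatocyte cell line, fixed after treatment; Timing: compound with oleate, overnight; Technique: high-content imaging of BODIPY-stained droplets and DAPI nuclei; Probe or stimulus: oleate, 100 µM final; Dosing: compound at 6.5 µM only.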
Tb MetRS inh = Trypanosoma brucei MetRS inhibition. purified T. brucei MetRS, ATP depletion, Kinase-Glo luminescence. inhibition, % at 11.9 µM. hit rate 0.4% among 360,000;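 active means inhibition above a per-plate cutoff of the control wells' mean inhibition plus 3 SD, cut at about 5.5% in these data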;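 further: 0% = DMSO wells median and 100% = median of wells with control inhibitor compound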
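Material – parasite MetRS enzyme · Medium – HEPES-MgCl2-KCl buffer plus DTT, spermine, BSA, pyrophosphatase · Reagent – ATP, methionine and E. coli bulk tRNA substrates · Times – 15 min enzyme-compound preincubation, 2 h reaction, 10 min detection, 25 °C · Measured by – luminescence of leftover ATP · Evaluation – percent inhibition relative to median high and low control wells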
core dimer inh = HCV core protein dimerization inhibition; TR-FRET GST/Flag-core106 dimerization, 1536-well; inhibition, % at 5 µM; hit rate 0.33% among 300,000;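 active means inhibition above the mean of all tested compounds plus 3 SD, set per screening campaign, cut at about 45% in these data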
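Assay system – GST-tagged and Flag-tagged HCV core protein residues 1-106 · Quantity – core106 proteins, GST 13.5 nM and Flag 17 nM · Benchmarks – unlabelled core106 and no-GST-core106 wells · Read-out basis – percent inhibition of core106 dimerization signal · Detection – time-resolved FRET, ex 340 nm, em 617 and 671 nm · Schedule – 4 h at 22.5 °C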
HCV NS3 hel inh = inhibitors of Hepatitis C virus NS3 helicase; inhibition, % at 10.9 µM; NS3 helicase DNA unwinding, Cy5 molecular beacon fluorescence; hit rate 0.56% among 290,000;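 active means inhibition above the mean of all tested compounds plus 3 SD, set per campaign, cut at about 35% in these data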;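 further: 0% = DMSO wells and 100% = thioflavine S control wells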
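assay system = NS3 helicase fragment of HCV | buffer or medium = MOPS pH 6.5, MgCl2, DTT, Tween20, BSA | timing = 60 min unwinding reaction at 25 °C after ATP addition | signal = Cy5 beacon fluorescence read at start and 1 h | read-out basis = % inhibition of unwinding | control set = low DMSO, high thioflavine S at 110 µM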
* marks the source's active call; other numbers are inactive results; . = not tested or not shown. A selection: hits, their analogues and other compounds. The true share with any hit is near 1.3%.

SMILES | Lipid droplet | Tb MetRS inh | core dimer inh | HCV NS3 hel inh
COc1ccc(-c2nc3c(c4nnc(SC(C)C(=O)Nc5ccccc5)n24)COC(C)(C)C3)cc1 (stereo not drawn) | 66* | -1 | 6 | -2
O=C(C1CC1)N1N=C(c2ccccc2)CC1(O)C(F)(F)C(F)(F)F (stereo not drawn) | -3 | -1 | -5 | -4
O=c1oc(-c2ccccc2)nc2sc3c(c12)CCC3 | -7 | 0 | 59* | 4
CN(CC(=O)Nc1cccc(F)c1)C(=O)c1cc(-c2ccco2)nc2ccccc12 | . | 0 | 59* | .
CC1(C(=O)NS(=O)(=O)c2ccc(Cl)cc2)CCN1C(=O)CCc1cccs1 (stereo not drawn) | . | 0 | . | .
CCCCNS(=O)(=O)c1ccc2nc(SCC(=O)c3ccccc3OC)[nH]c2c1 | . | 13* | -1 | 0
N#CC(=C=[N-])C1=C(C#N)C(c2ccccc2F)C([n+]2ccccc2)C(O)(C2CC2)N1 (stereo not drawn) | 6 | 0 | 52* | 1
CCOc1cc(/C=C2\C(=O)N(c3nc(-c4ccc(Br)cc4)cs3)N=C2c2ccccc2)ccc1O | 1 | 0 | 55* | 20
C=CCn1c(SCC(=O)Nc2ccc(S(N)(=O)=O)cc2)nnc1-c1cnccn1 | 7 | -1 | 7 | -8
COc1ccccc1NCCC(=O)OCC(=O)NCc1ccco1 | . | 0 | 58* | 10
COCCn1c(-c2ccccc2Cl)nc2c(c(=O)c3ccccc3n2C)c1=O | -11 | 0 | 4 | 6
CCN1C(c2ccccc2)=C(c2ccccc2)S/C1=C\C=C1/SC(=S)N(C)C1=O | . | 0 | 7 | 9
C#CCn1c(=NC(=O)c2ccc(S(=O)(=O)N3CCCc4ccccc43)cc2)sc2cc(S(N)(=O)=O)ccc21 | -11 | 0 | 52* | 7
O=C(Nc1ccc(Cl)cc1)[C@@H]1[C@@H]2C(=O)N(c3cccc(F)c3)C(=O)[C@@H]2[C@H]2C=CC=NN21 | 2 | 1 | 20 | 21
O=CN1CCCN(C(=O)CC2C(=O)NCCN2Cc2cccc(Oc3ccccc3)c2)CC1 (stereo not drawn) | 10 | 0 | -10 | 2
O=C(NCCCN1CCCC1=O)c1ccc(NS(=O)(=O)c2cccc([N+](=O)[O-])c2)cc1 | . | -1 | -1 | .
Cc1cc(C)c(NC(=O)CSc2nc3ncc(Br)cc3[nH]2)c(C)c1 | 13 | 1 | 5 | -3
COc1ccc(NC(=O)/C(=C\c2ccccc2)NC(=O)c2ccco2)cc1 | -1 | 0 | -1 | 3
COc1cccc(C(=O)N/N=C/c2ccc(Oc3ccc([N+](=O)[O-])cn3)c(OC)c2)c1 | 16 | 0 | 8 | 2
COc1ccccc1N1CCN(C(=O)c2cc3c(s2)CCC3)CC1 | -6 | -1 | 74* | 7
CC(C)C[C@@H](CNCC(=O)[C@H](Cc1c[nH]c2ccccc12)NC(=O)c1[nH]cnc1C(=O)N[C@H](CN)CC(C)C)NC(=O)c1nc[nH]c1C(=O)N[C@@H](CC(=O)O)C(=O)O | . | 6.8* | . | .
O=C(Cn1cnc2scc(-c3ccccc3)c2c1=O)NCc1ccco1 | 0 | 0 | 56* | 16
CCN(Cc1ccccc1)C(=O)/C=C/c1ccccc1[N+](=O)[O-] | -3 | 0 | . | -2
CC(=O)C1=C(O)C(=O)N(CC(=O)O)C1c1ccccc1Cl (stereo not drawn) | . | 0 | 1 | 2
CCCCc1nc2sc3c(SCC(=O)NCc4ccco4)ncnc3c2c2c1CCC2 | . | 0 | 105* | 11
SMILES | Lipid droplet | Tb MetRS inh | core dimer inh | HCV NS3 hel inh
COc1ccc(C2=Nc3ccccc3NC(=O)C2N(C(=O)c2ccnc3ccccc23)c2ccccc2)cc1 (stereo not drawn) | . | 0 | . | .
ClCc1nc2ccccc2c2ccccc12 | -2 | 0 | 10 | -4
COc1ccc(C2c3[nH]c4ccccc4c3C[C@H]3C(=O)N(C)CC(=O)N23)cc1OC (stereo partly drawn) | . | -1 | 2 | 9
O=C1c2ccccc2-c2onc3c(Oc4ccccc4)cc(O)c1c23 | 56* | . | . | 23
COc1cccc(C(=O)NC2CCCc3c2cnn3-c2ccc(C)c(C)c2)c1OC (stereo not drawn) | -1 | 1 | 18 | -6
COc1ccccc1CNC(=O)CSc1ccc(-c2cccs2)nn1 | -11 | -1 | 3 | 2
COc1ccc(NC(=O)C[C@H]2C(=O)N(C3CCCCC3)C[C@@H]2CSC)cc1 | . | 1 | . | .
C=CCn1c(COc2ccc(CC)cc2)nnc1SC/C(O)=C(\C#N)c1nc2ccccc2[nH]1 | -11 | 1 | 70* | 1
CC(C)C[C@@H](CNCC(=O)[C@H](Cc1c[nH]c2ccccc12)NC(=O)c1[nH]cnc1C(=O)N[C@@H](C)CN)NC(=O)c1nc[nH]c1C(=O)N[C@@H](CC(=O)O)C(=O)O | . | 11* | . | .
Cc1noc(C)c1S(=O)(=O)N1CCCCC1c1cc(C(=O)Nc2cccc3c2CCCC3)no1 (stereo not drawn) | . | 0 | . | .
O=C(Cn1c2[n+](c3ccccc31)CC(O)CS2)c1ccccc1 (stereo not drawn) | 20 | 0 | -2 | 0
CS(=O)(=O)c1ccc2nc(NC(=O)CCC(=O)c3cccs3)sc2c1 | -8 | 0 | 74* | -1
CC1Cc2ccccc2N1Cc1nc2cc(Cl)ccc2c(=O)[nH]1 (stereo not drawn) | 12 | -1 | 72* | 3
Cc1ccc2nc(SCc3ccc([N+](=O)[O-])cc3)[nH]c2c1 | . | 19* | -4 | -1
CN1CCN(C(=O)CCCOc2ccc(Cl)cc2Cl)CC1 | . | 2 | 4 | -6
O=C(NC1CC(=O)c2sccc21)c1ccc(Cl)cc1Cl (stereo not drawn) | -12 | 0 | 1 | -1
COc1cc(/C=N/NC(=O)c2ccc3ccccc3c2)ccc1Oc1ccc([N+](=O)[O-])cn1 | 56* | -1 | 18 | 4
COc1ccc(Nc2nc(-c3sc(NC(C)=O)nc3C)cs2)cc1 | -3 | . | 59* | 2
CCc1cccc(NC(=O)CCSCCC(=O)Nc2cccc(CC)c2)c1 | 12 | 0 | 9 | -2
Cc1cccc(-c2nc(=S)c3c(n2Cc2ccco2)CCCC3)c1 | -10 | 1 | 64* | 1
COc1cc2c(=O)n(Cc3ccco3)c(=O)n(CC(=O)c3cccc(Br)c3)c2cc1OC | . | . | 47* | 1
COc1ccccc1-c1nnc(SC/C(O)=C(\C#N)c2nc3ccccc3[nH]2)n1C1CCCCC1 | -45 | 1 | 24 | -6
O=C(NCc1ccccn1)c1ccc(Cn2c(=S)[nH]c3ccc(Br)cc3c2=O)cc1 | 3 | 0 | 12 | 7
Cc1ccc(C)c(N(CC(=O)N/N=C/c2ccc(-c3ccc([N+](=O)[O-])cc3)o2)S(=O)(=O)c2ccccc2)c1 | . | -1 | 52* | 5
S=C1NC2=C(CCCC2=C2SCCS2)C(c2ccccc2)N1 (stereo not drawn) | -25 | 0 | 46* | 12
COc1cc2cc(Br)cc(Br)c2nc1C | -3 | 0 | 63* | -2
C/C(=N\Nc1nc(-c2cc(C)ccc2C)cs1)c1cc2c(ccc3ccccc32)oc1=O | -15 | -1 | 61* | 18
CCN(C(=O)COC(=O)CCc1ccc(OC)cc1)c1c(N)n(Cc2ccccc2)c(=O)[nH]c1=O | . | 0 | . | .
Cc1cccc(N2CCN(C(=O)c3ccc4c(c3)NC(=O)C(CSCc3ccc(F)cc3)N4)CC2C)c1 (stereo not drawn) | 3 | . | 64* | 20
CCOc1ccc(S(=O)(=O)N(CC(=O)N/N=C/c2ccc(-c3ccc([N+](=O)[O-])cc3)o2)c2ccccc2)cc1 | . | 0 | 75* | 12
